Molecular target: N-HSP90α WT (Homo sapiens, UniProt P07900)
Assay: SPR kinetics, two-state reaction model, amine-coupled protein
Format: binding
Method in brief: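 Protein was pre-incubated with a 100-fold excess of a reference ATP-site inhibitor, diluted to 20 μg/mL in acetate pH 4.50, and amine-coupled to a CM5 chip (~4000 RU). Compounds came from 10 mM DMSO stock as 2-fold series in HEPES/Tween 20 buffer at 30 μL/min, with 120 s contact and 200–600 s dissociation. Solvent-corrected, double-referenced data were fitted with mass transport.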

Kd: 6.06 µM
Structure (SMILES): O=c1cc(-c2ccc(O)c(O)c2)oc2cc(O[C@@H]3O[C@H](CO)[C@@H](O)[C@H](O)[C@H]3O)cc(O)c12 [compound 5]
